Screening results from PubChem BioAssay.
TCR-CD3 inh: inhibitors of human TCR-CD3 interaction, primary screen, biochemical, fluorescence, TAMRA-labeled TCR probe; T-cell receptor (TCR); inhibition, % at 9.4 µM; 0.37% of 360,000 active; in the data active means inhibition above about 19%;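 further: recombinant mutant TCR 2C K166C tagged with TAMRA read by polarization; 0% = receptor in buffer alone and 100% = receptor with positive control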
SIAE primary: human SIAE inhibitors, primary screen, biochemical, fluorescence polarization, FP-Rh probe, 1536-well HTS. 0.69% of 370,000 active. Sialate O-acetylesterase (Homo sapiens), Q9HAT2. inhibition, % at 9.66 µM. AID 1053197, 2014. SIAE FP-Rh probe binding;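 active means inhibition above a cutoff: mean of compounds within the control limits plus 3 SD of those, cut at about 17% in these data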;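 further: 0% = plate median of compound wells and 100% = probe without SIAE protein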
PRMT1 FP inh: PRMT1 methyltransferase inhibitors, primary screen, biochemical, fluorescence polarization; Protein arginine N-methyltransferase 1 (Homo sapiens), Q99873; recombinant PRMT1, activity-based probe fluorescence polarization; inhibition, % at 2.79 µM; 1.3% of 370,000 active;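 active means inhibition above about 21% made by adding two undisclosed values, limit read from the data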
Target sequence (Q99873 whole entry, looked up): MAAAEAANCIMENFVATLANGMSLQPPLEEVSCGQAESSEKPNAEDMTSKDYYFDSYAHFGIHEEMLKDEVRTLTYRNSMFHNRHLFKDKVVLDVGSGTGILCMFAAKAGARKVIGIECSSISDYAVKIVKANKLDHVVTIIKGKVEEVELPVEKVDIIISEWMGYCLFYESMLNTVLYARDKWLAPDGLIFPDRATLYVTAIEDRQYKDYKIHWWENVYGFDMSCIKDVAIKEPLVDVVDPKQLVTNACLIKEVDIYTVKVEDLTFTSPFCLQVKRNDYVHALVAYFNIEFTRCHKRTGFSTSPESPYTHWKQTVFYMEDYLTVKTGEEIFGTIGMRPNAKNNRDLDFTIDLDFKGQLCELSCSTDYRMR
HTRA1 inh: HTRA1 serine protease inhibitors, primary screen, biochemical, fluorescence polarization, HTS | AID 504803, 2011 | recombinant HTRA1, FP-rhodamine activity-based probe | 0.5% of 340,000 active | inhibition, % at 5.96 µM; in the data active means inhibition above about 36%;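 further: 0% = enzyme with DMSO and 100% = wells lacking enzyme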
mABHD4 FP: ABHD4 inhibitors, primary screen, biochemical, fluorescence polarization, mouse; inhibition, % at 8.92 µM; purified mABHD4, FP-Rh probe fluorescence polarization; AID 720543, 2013; 0.54% of 370,000 active;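 active means inhibition exceeding the mean over every tested compound plus 3 SD, cut at about 30% in these data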;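 further: 0% = plate median of compound wells and 100% = S159A mutant with DMSO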
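assay system = mABHD4 protein | compound dosing = single nominal dose of 8.92 µM, 0.89% DMSO final | read-out basis = percent inhibition of probe binding, normalized to plate controls | schedule = Enzyme–compound pre-incubation 45 min, then probe 60 min, both 25 °C | detection = fluorescence polarization, excitation 525 nm, emission 598 nm, BODIPY TMR filters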
ABHD4 confirm: ABHD4 inhibitors, retest, confirmation, biochemical, fluorescence polarization, mouse. shares compounds with mABHD4 FP. purified mABHD4, FP-Rh probe fluorescence polarization. inhibition, % at 8.92 µM. 55% of 1,800 active. AID 720658, 2013;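 active means mean inhibition across replicates above the hit cutoff set in the primary screen, cut at about 30% in these data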;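 further: 0% = wild-type ABHD4 with DMSO and 100% = catalytically dead S159A mutant with DMSO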
Starred values were filed as active, the others as inactive; . = no result given. In the library only some 2.6% were active in any assay of this set; here they are far more common.

SMILES	TCR-CD3 inh	SIAE primary	PRMT1 FP inh	HTRA1 inh	mABHD4 FP	ABHD4 confirm
O=C(Nc1ccccc1Cl)NN1CCCCCC1	-11	-1	3	-15	48*	52*
N#C/C(=C(/O)c1ccc(-c2cccc([N+](=O)[O-])c2)o1)c1nc2ccccc2s1	0	9	7	4	31*	56*
Cc1ccc(S(=O)(=O)N2[C@@H](c3ccccc3F)C(C(=O)O)=CC[C@H]2c2ccc(C(C)C)cc2)cc1	-1	-1	-2	-53	33*	27
COc1cccc(C(=O)Oc2ccc(/C=N/Nc3ccc(C(=O)O)cc3)cc2OC)c1	2	9	8	5	13	.
Cc1cccc(C(=O)c2ccccc2C(=O)O)c1O	10	2	1	3	6	.
COC(=O)C(=O)C1CCc2c(Cl)cc(OC)c(OC)c2C1=O (stereo not given)	-5	14	20	12	52*	12
NCCSC1CC(=O)N(c2ccc(F)cc2)C1=O (stereo not given)	1	0	19	0	2	.
COc1ccc2c(c1)[C@@H](NC(=O)c1ccncc1)[C@@H]1Cc3ccccc3[C@H]21	0	0	-1	.	-8	.
COc1ccc(/C=N/NC(=O)c2nn(-c3ccc(Cl)cc3)c(=O)c3c(N)scc23)cc1	-1	11	24*	22	30*	17
CN(C)CCCn1c(=S)[nH]c2ccccc2c1=O	-7	-3	12	4	0	.
O=C1C2C(C(=O)N1/N=C/c1cc([N+](=O)[O-])c(O)cc1O)C1C=CC2C12CC2 (stereo not given)	8	-1	2	18	31*	21
O=C(CCc1ccccc1)N[C@H]1[C@H](OC(=O)c2ccc3ccccc3n2)CCC[C@@]12C(=O)N(Cc1ccccc1)c1ccccc12	.	-16	0	.	-11	.
CCOC(=O)c1sc(N/N=C/c2ccc(N(C)C)cc2)nc1C	-6	12	-4	18	32*	9
COc1cccc(-c2nc(NCC3CCCO3)c3ccccc3n2)c1O (stereo not given)	-2	9	0	17	33*	34*
O=C(O)c1cccc(NN=C2c3ccccc3-c3ccccc32)c1	3	-8	12	-8	56*	49*
CC1CCN(c2ccc(C(=O)O)cc2NS(=O)(=O)c2ccc(Cl)s2)CC1	.	6	4	.	38*	44*
F[B-](F)(F)c1cnc2ccccc2c1	0	-2	-2	7	31*	23
COc1ccc(C(N)c2csc(Nc3ccc(C(F)(F)F)cn3)n2)cc1 (stereo not given)	-1	4	-2	.	34*	25
CC(C)(C)c1ccc(S(=O)(=O)N2CCCC(C(=O)NCCN3CCC(Cc4ccccc4)CC3)C2)cc1 (stereo not given)	.	-1	3	.	13	.
O=C(N/N=C/c1ccc(Cl)cc1Cl)c1ccncc1	-11	-8	1	1	-2	.
O=C1OC(c2ccccc2)(c2cc(Br)c(O)c(Br)c2)c2ccccc21 (stereo not given)	6	-1	0	-7	35*	32*
COc1ccc(C(=O)N/N=C(\C)c2ccc3c(c2)C2C=CCC2C(c2ccccc2)N3)cc1 (stereo not given)	.	.	.	15	.	.
CCN(CC)c1c(C)nc2ccc(C(=O)Nc3cc(-c4ccccc4)ccc3OC)cn12	-6	-1	1	.	53*	59*
NNc1nc2c(Cl)ccc(Cl)c2s1	7	10	0	8	39*	48*
Cc1cc(/C=C(\C#N)C(=O)Nc2ccccc2)c(C)n1-c1cccnc1	-7	1	1	-10	-4	.
SMILES	TCR-CD3 inh	SIAE primary	PRMT1 FP inh	HTRA1 inh	mABHD4 FP	ABHD4 confirm
C=CCN(C)CC#CCCCCl	.	3	-2	.	3	.
COc1cccc(/C=N/Nc2snc(SC)c2C#N)c1O	5	-24	0	6	33*	23
CC1CCC2(CC1)CCN(CCCOC(=O)NCc1ccc(Cl)cc1)C2=O (stereo not given)	.	-2	2	.	-2	.
CCc1c(O)nc(SCC(=O)N2CCOCC2)n(-c2ccccc2)c1=O	2	9	16	-4	-1	.
COC(=O)C1=C(C)N(Cc2cccc(C(F)(F)F)c2)C(=NCc2ccc(C(F)(F)F)cc2)NC1c1ccc(F)cc1 (stereo not given)	6	-9	3	.	35*	44*
CCOC(=O)C(=C1Nc2ccccc2N1)n1c(-c2cnccn2)nc2ccccc21	1	1	-3	.	1	.
CC1=CN2C(=N)/C(=C/c3ccco3)C(=O)N=C2S1	-6	-4	2	3	3	.
COc1ccc(-c2nnc(CSc3nc4ccccc4c(=O)n3CC(C)C)o2)cc1OC	1	-11	3	-28	31*	28
CC1=NN(c2nc(-c3ccccc3)cs2)C(=O)C1	-1	11	6	11	49*	146*
O=C(O)c1cccc2c1-c1ccccc1/C2=N\Nc1ccccc1	7	2	6	1	38*	23
CC(=O)C1=C(C)NC2=C(C(=O)c3ccccc32)C1c1ccccc1 (stereo not given)	2	9	3	12	41*	83*
COc1ccc(-c2cc(=O)c3c(O)cc(O)cc3o2)cc1	-1	-20	5	-9	-1	.
CCCCOCCCNC(=O)C[C@H]1C[C@@]2(C(=O)OC)C(=C[C@H](C3CCCC3)O[C@@H]2C)N(Cc2cccc3ccccc23)C1=O	.	0	5	.	-4	.
O=C(Nc1ccc(N2CCOCC2)c2nonc12)C1CCCC1	-2	4	-2	11	8	.
Cc1ccccc1NC(=O)N(C)[C@H]1C[C@H]2c3[nH]c4c(-c5ccc6c(c5)OCO6)cccc4c3CCN2C(=O)[C@H]1[C@H](C)O	2	-1	-9	.	4	.
CC(C)OC(=O)CSc1nnc(-c2ccccn2)n1-c1ccccc1	-3	3	-1	2	-5	.
CCN1Cc2nnn(Cc3ccccc3)c2-c2ccccc2S1(=O)=O	.	6	0	.	0	.
COC(=O)[C@@]12CCCCC3=C1N(CCC3)C(=O)[C@H]2CC(=O)N1CCN(C(=O)c2ccco2)CC1	.	-7	7	.	1	.
COCCNC(=O)C1Nc2ccc(C(F)(F)F)cc2C2C=CCC12 (stereo not given)	-4	8	9	30	33*	0
C#CCOc1ccccc1C(=O)NNc1ccc([N+](=O)[O-])cc1[N+](=O)[O-]	2	4	-3	.	2	.
